In brackets after ≈: the same amount, converted by molar mass.
Assays:
Type in all cases: functional
Escherichia coli [1] = assay: Antimicrobial activity against Escherichia coli ATCC 25922 by Etest method
Procedure, shortened: (§1)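 MICs read from Etest strips on Müller-Hinton agar, in μg/ml. E. coli ATCC 25922 served as the QC strain. Susceptible or resistant calls followed CLSI clinical breakpoints or EUCAST epidemiological cutoffs for cefotaxime, ceftazidime, ceftiofur, cefoxitin and cefuroxime.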

Escherichia coli [2] = assay: Antimicrobial activity against Escherichia coli J5 transconjugants expressing beta lactamase CTX-M-9 isolated from human flora associated C3H rat infected with Salmonella enterica serotype Virchow and treated with Cefixime-cluvulanic acid by Etest method
Salmonella enterica = assay: Antimicrobial activity against Salmonella enterica serotype Virchow 3464b by Etest method
Procedure, shortened: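 MIC determined by Etest strips on Müller-Hinton agar; E. coli ATCC 25922 used as the quality-control strain. Donor strain grown aerobically in brain heart infusion. Susceptible/resistant categories assigned from CLSI clinical breakpoints or EUCAST epidemiological cutoffs for cefotaxime, ceftazidime, ceftiofur, cefoxitin and cefuroxime. MICs expressed in μg/ml.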

Escherichia coli [3] = assay: Antimicrobial activity against Escherichia coli J5 transconjugants expressing beta lactamase CTX-M-9 isolated from human flora associated C3H rat infected with Salmonella enterica serotype Virchow by Etest method
Procedure, shortened: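 Etest MICs on Müller-Hinton agar, in μg/ml, with ATCC 25922 as QC. E. coli J5 transconjugants were isolated from feces of HFA C3H rats inoculated intragastrically with 8 log10 CFU J5, then Virchow donor 2 h later, and given sterile water by gavage instead of antibiotic. Isolates were selected on Drigalski agar with 250 μg/ml rifampin and 4 μg/ml cefixime and confirmed as J5 carrying blaCTX-M-9 by PCR/PFGE.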

Escherichia coli [4] = assay: Antimicrobial activity against Escherichia coli J5 transconjugants expressing beta lactamase CTX-M-9 isolated from human flora associated C3H rat infected with Salmonella enterica serotype Virchow and treated with Cefixime by Etest method
Procedure, shortened: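 Etest MICs on Müller-Hinton agar, in μg/ml, with ATCC 25922 as QC. Isolates were fecal E. coli J5 transconjugants from human flora-associated C3H rats coinoculated orally with 8 log10 CFU J5, then Virchow donor, and gavaged with cefixime 4 mg/kg twice daily for 8 days. Isolates were picked on Drigalski agar with 250 μg/ml rifampin plus 4 μg/ml cefixime and confirmed by PCR/PFGE and blaCTX-M-9 PCR.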

Escherichia coli [5] = assay: Antimicrobial activity against Escherichia coli J5 by Etest method; procedure, shortened: as §1

| Structure (SMILES) | MIC (Escherichia coli [1]) [µg/mL] | MIC (Escherichia coli [2]) [µg/mL] | MIC (Salmonella enterica) [µg/mL] | MIC (Escherichia coli [3]) [µg/mL] | MIC (Escherichia coli [4]) [µg/mL] | MIC (Escherichia coli [5]) [µg/mL] |
| --- | --- | --- | --- | --- | --- | --- |
| CN[C@@H]1[C@H](O[C@H]2[C@H](O[C@H]3[C@H](O)[C@@H](O)[C@H](N=C(N)N)[C@@H](O)[C@@H]3N=C(N)N)O[C@@H](C)[C@]2(O)C=O)O[C@@H](CO)[C@H](O)[C@H]1O [STREPTOMYCIN] | 2 (≈ 3.44 µM) | 2 (≈ 3.44 µM) | 128 (≈ 220 µM) | 2 (≈ 3.44 µM) | 2 (≈ 3.44 µM) | 2 (≈ 3.44 µM) |
| CO/N=C(\C(=O)N[C@@H]1C(=O)N2C(C(=O)O)=C(COC(N)=O)CS[C@H]12)c1ccco1 [CEFUROXIME] | 2 (≈ 4.71 µM) | 16 (≈ 37.7 µM) | > 32 | 16 (≈ 37.7 µM) | 8 (≈ 18.9 µM) | 2 (≈ 4.71 µM) |
| C=CC1=C(C(=O)O)N2C(=O)[C@@H](NC(=O)/C(=N\OCC(=O)O)c3csc(N)n3)[C@H]2SC1 [CEFIXIME] | 0.125 (≈ 0.276 µM) | 8 (≈ 17.6 µM) | 8 (≈ 17.6 µM) | 8 (≈ 17.6 µM) | 8 (≈ 17.6 µM) | 0.125 (≈ 0.276 µM) |
| CO/N=C(\C(=O)N[C@@H]1C(=O)N2C(C(=O)O)=C(CSC(=O)c3ccco3)CS[C@H]12)c1csc(N)n1 [CEFTIOFUR] | 0.25 (≈ 0.477 µM) | 1 (≈ 1.91 µM) | > 8 | 1 (≈ 1.91 µM) | 1 (≈ 1.91 µM) | 0.25 (≈ 0.477 µM) |
| CCn1cc(C(=O)O)c(=O)c2ccc(C)nc21 [NALIDIXIC ACID] | 4 (≈ 17.2 µM) | 4 (≈ 17.2 µM) | 256 (≈ 1100 µM) | 4 (≈ 17.2 µM) | 4 (≈ 17.2 µM) | 4 (≈ 17.2 µM) |
| CO[C@@]1(NC(=O)Cc2cccs2)C(=O)N2C(C(=O)O)=C(COC(N)=O)CS[C@@H]21 [CEFOXITIN] | 4 (≈ 9.36 µM) | 16 (≈ 37.4 µM) | 16 (≈ 37.4 µM) | 8 (≈ 18.7 µM) | 16 (≈ 37.4 µM) | 4 (≈ 9.36 µM) |
| CO/N=C(\C(=O)N[C@@H]1C(=O)N2C(C(=O)O)=C(COC(C)=O)CS[C@H]12)c1csc(N)n1 [CEFOTAXIME] | 0.03 (≈ 0.0659 µM) | 0.5 (≈ 1.1 µM) | > 8 | 0.5 (≈ 1.1 µM) | 0.5 (≈ 1.1 µM) | 0.03 (≈ 0.0659 µM) |
| CN(C)[C@@H]1C(O)=C(C(N)=O)C(=O)[C@@]2(O)C(O)=C3C(=O)c4c(O)cccc4[C@@](C)(O)[C@H]3C[C@@H]12 [TETRACYCLINE] | 1 (≈ 2.25 µM) | 4 (≈ 9 µM) | 64 (≈ 144 µM) | 2 (≈ 4.5 µM) | 2 (≈ 4.5 µM) | 1 (≈ 2.25 µM) |
| COc1cc(Cc2cnc(N)nc2N)cc(OC)c1OC [TRIMETHOPRIM] | 0.5 (≈ 1.72 µM) | 1 (≈ 3.44 µM) | > 64 | 0.5 (≈ 1.72 µM) | 0.5 (≈ 1.72 µM) | 0.5 (≈ 1.72 µM) |
| CC1(C)S[C@@H]2[C@H](NC(=O)[C@H](N)c3ccccc3)C(=O)N2[C@H]1C(=O)O [AMPICILLIN] | 4 (≈ 11.4 µM) | 16 (≈ 45.8 µM) | 128 (≈ 366 µM) | 16 (≈ 45.8 µM) | 16 (≈ 45.8 µM) | 4 (≈ 11.4 µM) |
| Cc1cc(NS(=O)(=O)c2ccc(N)cc2)no1 [SULFAMETHOXAZOLE] | 8 (≈ 31.6 µM) | 4 (≈ 15.8 µM) | > 512 | 4 (≈ 15.8 µM) | 4 (≈ 15.8 µM) | 8 (≈ 31.6 µM) |
| CO[C@H]1/C=C/O[C@@]2(C)Oc3c(C)c(O)c4c(O)c(c(/C=N/N5CCN(C)CC5)c(O)c4c3C2=O)NC(=O)/C(C)=C\C=C\[C@H](C)[C@H](O)[C@@H](C)[C@@H](O)[C@@H](C)[C@H](OC(C)=O)[C@@H]1C [RIFAMPIN] | 4 (≈ 4.86 µM) | > 512 | 4 (≈ 4.86 µM) | > 512 | > 512 | > 512 |
| CC(C)(O/N=C(\C(=O)N[C@@H]1C(=O)N2C(C(=O)[O-])=C(C[n+]3ccccc3)CS[C@H]12)c1csc(N)n1)C(=O)O [CEFTAZIDIME] | 0.125 (≈ 0.229 µM) | 1 (≈ 1.83 µM) | 8 (≈ 14.6 µM) | 1 (≈ 1.83 µM) | 1 (≈ 1.83 µM) | 0.125 (≈ 0.229 µM) |

Source: ChEMBL document CHEMBL1212773, “Transfer of plasmid-mediated CTX-M-9 from Salmonella enterica serotype Virchow to Enterobacteriaceae in human flora-associated rats treated with cefixime” (2010)
